# Measurements gathered from unrelated publications.
# Oprk1: Kappa-type opioid receptor (Oprk1, Mus musculus, UniProt P33534)
# BCHE: Cholinesterase (BCHE, Homo sapiens, UniProt P06276)
Compound,target,test,conditions,quantity,value
[2H]c1c([2H])c([C@]2([2H])CCCN2C(=O)C(C)(C)Oc2ccc3cn[nH]c3c2)c([2H])c([2H])c1C([2H])([2H])[2H],"MAP kinase-interacting serine/threonine-protein kinase 2 (MKNK2, Homo sapiens, UniProt Q9HBH9)","binding, competition with immobilised ligand",1 µM,remaining binding,100%
CC(C)[C@H](CN1CCc2ccccc2C1)NC(=O)Cc1c[nH]c2ccccc12,Oprk1,"ligand displacement, radioligand",10 µM,inhibition,90%
CN1CCC[C@H]1c1cccnc1,"Sodium-dependent noradrenaline transporter (SLC6A2, Homo sapiens, UniProt P23975)",ligand displacement,50 µM,inhibition,8.2%
CC(C)[C@H](CN1CCc2ccccc2C1)NC(=O)c1cccc(-c2cccc(O)c2)c1,Oprk1,"ligand displacement, radioligand",10 µM,inhibition,81%
COc1cc(/C=C/C(=O)O)ccc1OCc1cn(CC(=O)Nc2ccc(Cl)cc2Cl)nn1,BCHE,"enzyme activity, inhibitor, Ellman",40 µM,inhibition,58.2%
CC(C)CC(=O)OC[C@H]1O[C@@](C#N)(c2ccc3c(N)ncnn23)[C@H](O)[C@@H]1O,"Neuronal acetylcholine receptor; alpha3/beta4 (Homo sapiens, UniProt P30926+P32297)",cell-free assay,20 µM,inhibition,-5%
COc1cc(/C=C/C(=O)O)ccc1OCc1cn(CC(=O)Nc2cccc(Cl)c2)nn1,BCHE,"enzyme activity, inhibitor, Ellman",40 µM,inhibition,15.3%
c1cncc([C@@H]2CCCN2)c1,"Muscarinic acetylcholine receptor M5 (CHRM5, Homo sapiens, UniProt P08912)",ligand displacement,50 µM,inhibition,-2.02%
